Experiment [1] deals with Pichia kudriavzevii. In words: Inhibition of Candida krusei E28 growth for 48 hours in vitro. It counts as functional. The conditions noted are these: Pichia kudriavzevii, 48 h; read-out: MIC. A digest of the protocol: (§1)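 NCCLS M27-A broth microdilution in RPMI 1640 with L-glutamine and 0.165 M MOPS, pH 7.0. Isolates kept on Sabouraud dextrose agar. Inoculum 5 × 10^3 cfu/mL final. Compounds were diluted in DMSO (≤2% final) and tested in 2-fold dilutions of 1000–0.24 µmol/L. Incubation at 35 °C, OD540 read at 24 and 48 h. MIC = 80% growth inhibition versus control; assays run twice in duplicate.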

The subject of experiment [2] is Aspergillus fumigatus. In words: Inhibition of Aspergillus fumigatus 231 growth for 48 hours in vitro. It counts as functional. The note with it: Aspergillus fumigatus, 48 h; read-out: MIC. In outline:
(§2)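 Filamentous isolates tested by microdilution per NCCLS M27-A in RPMI 1640 plus L-glutamine, buffered with 0.165 M MOPS to pH 7.0. Final inoculum 5 × 10^3 cfu/mL. Compounds in DMSO (final ≤2%), 2-fold series over 1000–0.24 µmol/L. Plates held at 35 °C and read visually after 24 and 48 h. MIC taken as 80% inhibition of control growth; determined twice in duplicate.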

Experiment [3] relates to Candida albicans. Description: Inhibition of Candida albicans ATCC 44859 growth for 48 hours in vitro. It counts as functional. The conditions noted are these: Candida albicans, ATCC 44859, 48 h; read-out: MIC. A digest of the protocol:
as §1

Experiment [4] relates to Lichtheimia corymbifera. Description: In vitro inhibition of Absidia corymbifera 272 growth for 48 hours. It counts as functional. The conditions noted are these: Lichtheimia corymbifera, 48 h; read-out: MIC. A digest of the protocol: as §2
A short description of experiment [5]: Inhibition of Trichophyton mentagrophytes 445 growth for 72 hours in vitro. It counts as functional, Arthroderma benhamiae. The note with it: Trichophyton benhamiae, 72 h; read-out: MIC. In outline:
(§3)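 Dermatophyte grown in MOPS-buffered (0.165 M, pH 7.0) RPMI 1640 containing L-glutamine, in an M27-A microdilution format. Inoculum 5 × 10^3 cfu/mL final. Compounds from DMSO stocks (≤2% final), 2-fold dilutions 1000–0.24 µmol/L. Incubated at 35 °C, growth judged visually at 72 and 120 h. MIC endpoint is 80% inhibition relative to control; measured twice in duplicate.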

The subject of experiment [6] is Pichia kudriavzevii. In words: Inhibition of Candida krusei ATCC 6258 growth for 48 hours in vitro. It counts as functional. The conditions noted are these: Pichia kudriavzevii, ATCC 6258, 48 h; read-out: MIC. A digest of the protocol:
as §1

Experiment [7] concerns Trichosporon beigelii. Description: Inhibition of Trichosporon beigelli 1188 for 48 hours in vitro. It counts as functional. The conditions noted are these: Trichosporon beigelii, 48 h; read-out: MIC. In outline:
(§4)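 Microdilution following NCCLS M27-A. Medium: RPMI 1640 with L-glutamine, 0.165 M MOPS, pH 7.0. Final inoculum 5 × 10^3 cfu/mL. Compounds dissolved in DMSO, final ≤2%, serially halved from 1000 to 0.24 µmol/L. Incubated at 35 °C and read at 24 and 48 h. MIC defined as 80% inhibition of control growth; run twice in duplicate.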

For experiment [8], the system named is Candida albicans. In words: Inhibition of Candida albicans ATCC 90028 for 48 hours in vitro. It counts as functional. The note with it: Candida albicans, ATCC 90028, 48 h; read-out: MIC. In outline:
as §1

The subject of experiment [9] is Clavispora lusitaniae. Description: Inhibition of Candida lusitaniae 2446/I growth for 24 hours in vitro. It counts as functional. The conditions noted are these: Clavispora lusitaniae, 24 h; read-out: MIC. A digest of the protocol:
as §1

The test system of experiment [10] is Nakaseomyces glabratus. Description: Inhibition of Candida glabrata 20/I growth for 24 hours in vitro. It counts as functional. The conditions noted are these: Nakaseomyces glabratus, 24 h; read-out: MIC. A digest of the protocol:
as §1

For experiment [11], the system named is Candida tropicalis. Description: Inhibition of Candida tropicalis 156 growth for 24 hours in vitro. It counts as functional. The note with it: Candida tropicalis, 24 h; read-out: MIC. A digest of the protocol:
as §1

Experiment [12] deals with Pichia kudriavzevii. Description: Inhibition of Candida krusei ATCC 6258 growth for 24 hours in vitro. It counts as functional. The conditions noted are these: Pichia kudriavzevii, ATCC 6258, 24 h; read-out: MIC. A digest of the protocol: as §1
Experiment [13] deals with Nakaseomyces glabratus. In words: Inhibition of Candida glabrata 20/I growth for 48 hours in vitro. It counts as functional. The note with it: Nakaseomyces glabratus, 48 h; read-out: MIC. In outline: as §1
Experiment [14] concerns Candida tropicalis. In words: Inhibition of Candida tropicalis 156 growth for 48 hours in vitro. It counts as functional. The note with it: Candida tropicalis, 48 h; read-out: MIC. A digest of the protocol:
as §1

Experiment [15] deals with Candida parapsilosis. In words: Inhibition of Candida parapsilosis ATCC 22019 growth for 24 hours in vitro. The conditions noted are these: Lodderomyces parapsilosis, ATCC 22019, 24 h; read-out: MIC. It counts as functional. In outline: as §1
Experiment [16] has as its system Pichia kudriavzevii. In words: Inhibition of Candida krusei E28 growth for 24 hours in vitro. The conditions noted are these: Pichia kudriavzevii, 24 h; read-out: MIC. It counts as functional. In outline:
as §1

Experiment [17] can be described thus: Inhibition of Trichophyton mentagrophytes 445 growth for 120 hours in vitro. It counts as functional, Arthroderma benhamiae. The conditions noted are these: Trichophyton benhamiae, 120 h; read-out: MIC. A digest of the protocol: as §3
Experiment [18] has as its system Candida albicans. In words: Inhibition of Candida albicans ATCC 44859 growth for 24 hours in vitro. It counts as functional. The note with it: Candida albicans, ATCC 44859, 24 h; read-out: MIC. A digest of the protocol:
as §1

Experiment [19] relates to Candida albicans. Description: Inhibition of Candida albicans ATCC 90028 for 24 hours in vitro. It counts as functional. The note with it: Candida albicans, ATCC 90028, 24 h; read-out: MIC. In outline:
as §1

In experiment [20] the test system is Aspergillus fumigatus. Description: Inhibition of Aspergillus fumigatus 231 growth for 24 hours in vitro. The note with it: Aspergillus fumigatus, 24 h; read-out: MIC. It counts as functional. A digest of the protocol:
as §2

For experiment [21], the system named is Trichosporon beigelii. Description: Inhibition of Trichosporon beigelli 1188 for 24 hours in vitro. It counts as functional. The conditions noted are these: Trichosporon beigelii, 24 h; read-out: MIC. A digest of the protocol:
as §4

Experiment [22] deals with Lichtheimia corymbifera. In words: In vitro inhibition of Absidia corymbifera 272 growth for 24 hours. It counts as functional. The conditions noted are these: Lichtheimia corymbifera, 24 h; read-out: MIC. A digest of the protocol:
as §2

For experiment [23], the system named is Clavispora lusitaniae. Description: Inhibition of Candida lusitaniae 2446/I growth for 48 hours in vitro. It counts as functional. The note with it: Clavispora lusitaniae, 48 h; read-out: MIC. A digest of the protocol: as §1
For experiment [24], the system named is Candida parapsilosis. In words: Inhibition of Candida parapsilosis ATCC 22019 growth for 48 hours in vitro. It counts as functional. The conditions noted are these: Lodderomyces parapsilosis, ATCC 22019, 48 h; read-out: MIC. A digest of the protocol:
as §1

Structures are written as SMILES. ≈ marks a conversion by molar mass, not a printed value.

A word on the MIC: it is the least concentration at which growth counts as inhibited. Turning to `O=C1OC(COC(=O)c2ccc(Cl)cc2)C=C1c1ccc(Cl)c(Cl)c1` (configuration not stated), the MIC in the experiment with Pichia kudriavzevii [1] was found to be 7.81 µM (≈ 3.11 µg/mL); with Aspergillus fumigatus [2] it was 3.91 µM (≈ 1.55 µg/mL); in the experiment on Candida albicans [3], 1.95 µM (≈ 0.775 µg/mL); with Lichtheimia corymbifera [4] it was 31.2 µM (≈ 12.4 µg/mL); in [5] it was 0.98 µM (≈ 0.39 µg/mL); in the experiment with Pichia kudriavzevii [6] it was 7.81 µM (≈ 3.11 µg/mL). The MIC in the experiment on Trichosporon beigelii [7] is 7.81 µM (≈ 3.11 µg/mL); in the experiment with Candida albicans [8] it was 3.91 µM (≈ 1.55 µg/mL); in the experiment with Clavispora lusitaniae [9] it was 1.95 µM (≈ 0.775 µg/mL); in the experiment on Nakaseomyces glabratus [10] it was 0.98 µM (≈ 0.39 µg/mL); with Candida tropicalis [11], 1.95 µM (≈ 0.775 µg/mL); in the experiment on Pichia kudriavzevii [12] it was 3.91 µM (≈ 1.55 µg/mL). Further, the MIC with Nakaseomyces glabratus [13] stood at 0.98 µM (≈ 0.39 µg/mL); in the experiment with Candida tropicalis [14], 3.91 µM (≈ 1.55 µg/mL); in the experiment with Candida parapsilosis [15] it was 1.95 µM (≈ 0.775 µg/mL); in the experiment on Pichia kudriavzevii [16], 3.91 µM (≈ 1.55 µg/mL); in experiment [17], 0.98 µM (≈ 0.39 µg/mL); with Candida albicans [18], 0.12 µM (≈ 0.0477 µg/mL). For the same compound, the MIC in the experiment with Candida albicans [19] was 1.95 µM (≈ 0.775 µg/mL); with Aspergillus fumigatus [20], 0.98 µM (≈ 0.39 µg/mL); with Trichosporon beigelii [21] it was 1.95 µM (≈ 0.775 µg/mL); in the experiment with Lichtheimia corymbifera [22], 15.6 µM (≈ 6.22 µg/mL); in the experiment on Clavispora lusitaniae [23], 3.91 µM (≈ 1.55 µg/mL); in the experiment with Candida parapsilosis [24] it was 3.91 µM (≈ 1.55 µg/mL).
On to `COc1ccc(C2=CC(COC(=O)c3ccc(Cl)cc3)OC2=O)cc1` (configuration not stated), for which the MIC is 62.5 µM (≈ 22.4 µg/mL) in the experiment on Pichia kudriavzevii [1]; 125 µM (≈ 44.8 µg/mL) in the experiment on Aspergillus fumigatus [2]; 15.6 µM (≈ 5.61 µg/mL) with Candida albicans [3]; 62.5 µM (≈ 22.4 µg/mL) in the experiment on Lichtheimia corymbifera [4]; 7.81 µM (≈ 2.8 µg/mL) in experiment [5]; 62.5 µM (≈ 22.4 µg/mL) in the experiment on Pichia kudriavzevii [6]. Besides, the MIC in the experiment with Trichosporon beigelii [7] was > 125 µM; in the experiment on Candida albicans [8] it was 62.5 µM (≈ 22.4 µg/mL); in the experiment with Clavispora lusitaniae [9], 62.5 µM (≈ 22.4 µg/mL); in the experiment with Nakaseomyces glabratus [10], 62.5 µM (≈ 22.4 µg/mL); with Candida tropicalis [11], 31.2 µM (≈ 11.2 µg/mL); with Pichia kudriavzevii [12] it was 31.2 µM (≈ 11.2 µg/mL). Moreover, the MIC in the experiment on Nakaseomyces glabratus [13] stood at 125 µM (≈ 44.8 µg/mL); in the experiment with Candida tropicalis [14], 125 µM (≈ 44.8 µg/mL); in the experiment with Candida parapsilosis [15] it was 62.5 µM (≈ 22.4 µg/mL); with Pichia kudriavzevii [16], 31.2 µM (≈ 11.2 µg/mL); in experiment [17] it was 15.6 µM (≈ 5.61 µg/mL); in the experiment with Candida albicans [18], 1.95 µM (≈ 0.7 µg/mL). For the same compound, the MIC in the experiment with Candida albicans [19] is 31.2 µM (≈ 11.2 µg/mL); with Aspergillus fumigatus [20], 31.2 µM (≈ 11.2 µg/mL); with Trichosporon beigelii [21] it was > 125 µM; in the experiment with Lichtheimia corymbifera [22] it was 31.2 µM (≈ 11.2 µg/mL); in the experiment on Clavispora lusitaniae [23] it was 125 µM (≈ 44.8 µg/mL); in the experiment with Candida parapsilosis [24], > 125 µM.
As to `CC(C)(C)C(=O)OCC1C=C(c2cccc(Cl)c2)C(=O)O1` (configuration not stated), the MIC in the experiment with Pichia kudriavzevii [1] was found to be 15.6 µM (≈ 4.83 µg/mL); in the experiment on Aspergillus fumigatus [2] it was 3.91 µM (≈ 1.21 µg/mL); in the experiment with Candida albicans [3] it was 3.91 µM (≈ 1.21 µg/mL); in the experiment with Lichtheimia corymbifera [4] it was 15.6 µM (≈ 4.83 µg/mL); in [5] it was 1.95 µM (≈ 0.602 µg/mL); in the experiment with Pichia kudriavzevii [6] it was 7.81 µM (≈ 2.41 µg/mL). In addition, the MIC in the experiment with Trichosporon beigelii [7] is 15.6 µM (≈ 4.83 µg/mL); in the experiment with Candida albicans [8], 7.81 µM (≈ 2.41 µg/mL); in the experiment with Clavispora lusitaniae [9], 3.91 µM (≈ 1.21 µg/mL); with Nakaseomyces glabratus [10], < 0.98 µM; with Candida tropicalis [11], 7.81 µM (≈ 2.41 µg/mL); with Pichia kudriavzevii [12], 7.81 µM (≈ 2.41 µg/mL). Moreover, the MIC with Nakaseomyces glabratus [13] was < 0.98 µM; in the experiment on Candida tropicalis [14] it was 15.6 µM (≈ 4.83 µg/mL); with Candida parapsilosis [15], 7.81 µM (≈ 2.41 µg/mL); with Pichia kudriavzevii [16] it was 7.81 µM (≈ 2.41 µg/mL); in experiment [17], 1.95 µM (≈ 0.602 µg/mL); in the experiment with Candida albicans [18] it was < 0.98 µM. The MIC in the experiment on Candida albicans [19] was 3.91 µM (≈ 1.21 µg/mL); with Aspergillus fumigatus [20] it was < 0.98 µM; in the experiment with Trichosporon beigelii [21], 3.91 µM (≈ 1.21 µg/mL); with Lichtheimia corymbifera [22], 7.81 µM (≈ 2.41 µg/mL); with Clavispora lusitaniae [23], 7.81 µM (≈ 2.41 µg/mL); in the experiment on Candida parapsilosis [24] it was 15.6 µM (≈ 4.83 µg/mL).

Values taken from ChEMBL document CHEMBL1134691, “3-Phenyl-5-acyloxymethyl-2H,5H-furan-2-ones: synthesis and biological activity of a novel group of potential antifungal drugs” (2001).
